# Reference: ChEMBL document CHEMBL4024773, “The Magic of Crystal Structure-Based Inhibitor Optimization: Development of a Butyrylcholinesterase Inhibitor with Picomolar Affinity and in Vivo Activity” (J Med Chem, 2018)
# Active and inactive are the calls of the source. The calls are words filed in the database; no cut-off is given here.
# What was measured:
# [1] = human, hepatocytes, 2 h
# Cholinesterase [2] = target: T1, Cholinesterase (Homo sapiens, UniProt P06276); test: Competitive inhibition of recombinant human BChE using butyrylthiocholine iodide as substrate at pH 8 by stopped flow assay
# T1 sequence (P06276 whole entry): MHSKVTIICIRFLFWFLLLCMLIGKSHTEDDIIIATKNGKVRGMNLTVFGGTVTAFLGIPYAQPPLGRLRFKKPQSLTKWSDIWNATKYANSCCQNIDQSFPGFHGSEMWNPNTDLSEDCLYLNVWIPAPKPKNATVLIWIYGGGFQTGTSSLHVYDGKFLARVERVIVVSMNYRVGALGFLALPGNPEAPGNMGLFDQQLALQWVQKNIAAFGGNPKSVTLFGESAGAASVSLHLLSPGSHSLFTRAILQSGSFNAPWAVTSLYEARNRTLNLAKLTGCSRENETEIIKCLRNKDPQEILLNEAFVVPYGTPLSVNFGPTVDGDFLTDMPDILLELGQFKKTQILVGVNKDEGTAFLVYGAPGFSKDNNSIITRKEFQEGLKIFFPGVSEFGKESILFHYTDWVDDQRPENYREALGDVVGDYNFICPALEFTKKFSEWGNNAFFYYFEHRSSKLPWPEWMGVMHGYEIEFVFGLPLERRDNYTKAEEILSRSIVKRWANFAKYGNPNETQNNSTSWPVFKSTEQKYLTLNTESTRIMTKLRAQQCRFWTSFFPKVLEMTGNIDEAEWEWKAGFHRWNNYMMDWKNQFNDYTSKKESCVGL
# Cholinesterase [3] = target: T1, Cholinesterase; test: Inhibition of recombinant human BChE using butyrylthiocholine iodide as substrate preincubated for 300 secs followed by substrate addition measured for 1 min by Ellman's method
# Acetylcholinesterase = target: T2, Acetylcholinesterase (Mus musculus, UniProt P21836); test: Inhibition of mouse AChE using acetylthiocholine iodide as substrate preincubated for 300 secs followed by substrate addition measured for 1 min by Ellman's method
# T2 sequence (P21836 whole entry): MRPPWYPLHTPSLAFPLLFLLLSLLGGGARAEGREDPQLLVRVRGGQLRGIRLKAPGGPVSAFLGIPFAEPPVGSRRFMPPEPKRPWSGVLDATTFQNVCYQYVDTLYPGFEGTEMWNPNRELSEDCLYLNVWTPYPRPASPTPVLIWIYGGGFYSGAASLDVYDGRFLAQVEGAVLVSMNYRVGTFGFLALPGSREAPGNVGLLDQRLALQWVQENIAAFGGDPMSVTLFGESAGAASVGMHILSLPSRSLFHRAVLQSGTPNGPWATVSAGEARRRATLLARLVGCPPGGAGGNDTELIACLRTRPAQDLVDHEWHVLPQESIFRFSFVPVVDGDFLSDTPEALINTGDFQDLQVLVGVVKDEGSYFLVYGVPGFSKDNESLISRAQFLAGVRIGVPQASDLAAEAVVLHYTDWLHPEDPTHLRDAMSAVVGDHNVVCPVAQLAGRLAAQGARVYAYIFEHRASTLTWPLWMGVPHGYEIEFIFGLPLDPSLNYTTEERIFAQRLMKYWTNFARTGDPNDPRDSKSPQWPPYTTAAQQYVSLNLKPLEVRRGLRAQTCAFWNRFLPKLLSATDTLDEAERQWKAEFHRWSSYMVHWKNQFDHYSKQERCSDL
# How it was run: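 Inhibition of murine AChE measured by the Ellman method with acetylthiocholine iodide as substrate. IC50 determined only where inhibition reached at least 50% at 10 µM. Otherwise recorded as IC50 >10 µM.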
# [4] = target: Butyrylcholinesterase (Rattus norvegicus) (UniProt Q9JKC1); settings: 300 uM
# Butyrylcholinesterase (Rattus norvegicus), sequence (Q9JKC1 as listed by the source): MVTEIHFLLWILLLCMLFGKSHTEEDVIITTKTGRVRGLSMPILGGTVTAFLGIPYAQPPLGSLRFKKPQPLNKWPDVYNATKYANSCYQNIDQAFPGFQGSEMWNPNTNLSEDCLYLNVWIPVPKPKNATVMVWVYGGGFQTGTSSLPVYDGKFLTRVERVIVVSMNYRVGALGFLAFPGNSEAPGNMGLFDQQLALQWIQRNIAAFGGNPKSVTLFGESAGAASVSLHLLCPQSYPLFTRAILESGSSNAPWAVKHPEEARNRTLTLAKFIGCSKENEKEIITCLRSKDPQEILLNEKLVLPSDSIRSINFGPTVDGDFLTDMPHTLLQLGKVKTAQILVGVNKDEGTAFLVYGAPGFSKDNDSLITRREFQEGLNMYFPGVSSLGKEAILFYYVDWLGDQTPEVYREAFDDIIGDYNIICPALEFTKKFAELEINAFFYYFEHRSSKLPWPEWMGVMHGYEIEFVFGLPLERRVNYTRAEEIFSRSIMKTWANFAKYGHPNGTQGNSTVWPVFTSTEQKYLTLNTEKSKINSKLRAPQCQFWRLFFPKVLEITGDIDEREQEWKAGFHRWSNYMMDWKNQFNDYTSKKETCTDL
# Mus musculus [5] = test: Reversal of scopolamine-induced memory impairment in C57BL/6J mouse assessed as decrease in traveled distance to reach the escape platform at 10 mg/kg, ip administered 60 mins prior to test post scopolamine challenge measured on day 7 by Morris water maze test; format: functional, organism-based
# Mus musculus [6] = test: Reversal of scopolamine-induced memory loss in C57BL/6J mouse assessed as decrease in escape latency time at 10 mg/kg, ip administered 60 mins prior to test post scopolamine-challenge measured on day 7 by Morris water maze test; format: functional, organism-based
# [7] = Drug level in cryopreserved human hepatocytes treated with HCl salt of (+/-)-N-((1-(2,3-Dihydro-1H-inden-2-yl)piperidin-3-yl)methyl)-N-(2-(dimethylamino)ethyl)-2-naphthamide Dichloride at 1 uM after 120 mins by HPLC-MS/MS analysis; format: ADME, cell-based, Hepatocyte; settings: 2 h
# How it was run: (§1)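 Flurazepam, naloxone and propranolol, which are high-extraction […] references, served as positive controls.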
# [8] = Half life in human plasma at 1 uM by HPLC-MS/MS analysis; format: ADME, cell-free
# in vitro [9] = settings: human, HepG2 cells
# [10] = Protein binding in human plasma at 10 uM after 4 hrs by HPLC-MS/MS analysis; format: ADME, cell-free; settings: read-out: PPB (converted)
# Brain = settings: rat, in vivo, ip, 10 mg/kg, 1 h
# [11] = Apparent intrinsic clearance in cryopreserved human hepatocytes assessed per million cells at 1 uM after 120 mins by HPLC-MS/MS analysis; format: ADME, cell-based, Hepatocyte; settings: 2 h
# How it was run: as §1
# [12] = Drug uptake in Wistar Han rat plasma at 10 mg/kg, ip after 1 hr by LC-MS/MS analysis; format: ADME, organism-based
# [13] = Stability of the compound in human plasma assessed as compound remaining at 1 uM after 120 mins by HPLC-MS/MS analysis; format: ADME, cell-free; settings: read-out: Stability
# [14] = Half life in cryopreserved human hepatocytes at 1 uM after 120 mins by HPLC-MS/MS analysis; format: ADME, cell-based, Hepatocyte
# How it was run: as §1
# Mus musculus [15] = test: Toxicity in Albino Swiss CD-1 mouse assessed as reduction in locomotor activity by measuring number of light beam crossings at 30 mg/kg, ip measured at 24 to 30 mins post dose; format: organism-based; settings: in vivo
# How it was run: (§2)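 Mice were given 30 mg/kg intraperitoneally, the same dose used in the Morris water-maze task. Safety was assessed with a locomotor activity test monitored over time, rotarod at 6, 18 and 24 rpm, and observation for acute cholinergic adverse signs.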
# Mus musculus [16] = test: Reversal of scopolamine-induced hyperlocomotion in C57BL/6J mouse assessed as speed of swimming at 30 mg/kg, ip administered 60 mins prior to test post scopolamine challenge measured on day 7 by Morris water maze test (reference value: 0.20 meter/s); format: functional
# Mus musculus [17] = test: Toxicity in Albino Swiss CD-1 mouse assessed as acute adverse cholinergic effects at 30 mg/kg, ip; format: organism-based; settings: in vivo
# How it was run: as §2
# [18] = Apparent permeability across apical to basolateral side in human Caco2 cells at 100 uM after 20 mins by fluorescein dye based HPLC-UV analysis; format: ADME, cell-based; settings: Caco-2
# How it was run: (§3)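 Caco-2 permeability (Papp) was measured bidirectionally, absorptive apical-to-basolateral and eliminatory basolateral-to-apical. The efflux ratio was calculated as Papp(B–A)/Papp(A–B).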
# in vitro [19] = settings: human, SH-SY5Y cells
# Mus musculus [20] = test: Toxicity in Albino Swiss CD-1 mouse assessed as motor impairment at 30 mg/kg, ip using rod revolving at 6, 18, or 24 rpm after 60 mins by rotarod test; format: organism-based; settings: in vivo, 1 h
# How it was run: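 Rotarod test in mice given 30 mg/kg intraperitoneally, the dose used in the water maze tests. Motor performance recorded at rod speeds of 6, 18 and 24 rpm.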
# [21] = Apparent permeability across basolateral to apical side in human Caco2 cells at 100 uM after 20 mins by fluorescein dye based HPLC-UV analysis; format: ADME, cell-based; settings: Caco-2
# How it was run: as §3
# [22] = Ratio of drug level in brain to plasma in Wistar Han rat at 10 mg/kg, ip after 1 hr by LC-MS/MS analysis; format: ADME, organism-based; settings: read-out: BPR
# How it was run: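 Rats received a single intraperitoneal injection of 10 mg/kg. Brain tissue (µg/kg) and blood plasma (µg/L) concentrations were measured 1 h later and reported as mean ±SEM. The brain-to-plasma ratio was calculated from these concentrations.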
# [23] = Drug metabolism in cryopreserved human hepatocytes assessed as (+/-)-N-((1-(2,3-Dihydro-1H-inden-2-yl)piperidin-3-yl)methyl)-N-(2-(methylamino)ethyl)-2-naphthamide dihydrochloride formation at 1 uM after 120 mins by HPLC-MS/MS analysis; format: ADME, cell-based, Hepatocyte; settings: 2 h
# How it was run: as §1
# Cholinesterase [24] = target: T1, Cholinesterase; settings: 5 to 10 nM
# Mus musculus [25] = test: Reversal of scopolamine-induced hyperlocomotion in C57BL/6J mouse assessed as speed of swimming at 10 mg/kg, ip administered 60 mins prior to test post scopolamine challenge measured on day 7 by Morris water maze test (reference value: 0.20 meter/s); format: functional
# [26] = Efflux ratio of apparent permeability from basolateral to apical side over apical to basolateral side in human Caco2 cells; format: ADME, cell-based; settings: Caco-2
smiles,measurement,setting,value
O=c1cc(C(F)(F)F)c2ccc(O)cc2o1,Stability,[1],Unstable
c1ccc2c(NCCCCCCCNc3c4c(nc5ccccc35)CCCC4)c3c(nc2c1)CCCC3,Ki,Cholinesterase [2],0.163 nM
COCCN(CC1CCN(Cc2ccccc2)CC1)C(=O)c1ccc2ccccc2c1,IC50,Cholinesterase [3],702 nM
same,IC50,Acetylcholinesterase,> 10000 nM
COCCN(CC1CCCN(Cc2ccccc2)C1)S(=O)(=O)c1ccc2ccccc2c1 (configuration not stated),inhibition,[4],Active
same,IC50,Acetylcholinesterase,> 10000 nM
COc1cc2c(cc1OC)C(=O)C(CC1CCN(Cc3ccccc3)CC1)C2 (configuration not stated),Activity,Mus musculus [5],Active
same,Activity,Mus musculus [6],Active
COCCN(CC1CCCN(Cc2ccccc2)C1)C(=O)c1ccc2ccccc2c1 (racemic),IC50,Cholinesterase [3],230 nM
same,IC50,Acetylcholinesterase,> 10000 nM
COCCN(CC1CCCN(C2Cc3ccccc3C2)C1)C(=O)c1ccc2cc(Br)ccc2c1 (racemic),IC50,Cholinesterase [3],410 nM
same,IC50,Acetylcholinesterase,> 10000 nM
CNCCN(CC1CCCN(C2Cc3ccccc3C2)C1)C(=O)c1ccc2ccccc2c1.Cl.Cl (racemic),IC50,Cholinesterase [3],18 nM
same,Drug metabolism,[7],Metabolite_Detected
O=C(NCC1CCCN(Cc2ccccc2)C1)c1ccc2ccccc2c1 (racemic),IC50,Cholinesterase [3],1440 nM
same,IC50,Acetylcholinesterase,> 10000 nM
O=C(NCC1CCCN(C2Cc3ccccc3C2)C1)c1cccc2ccccc12 (racemic),IC50,Cholinesterase [3],67 nM
same,IC50,Acetylcholinesterase,> 10000 nM
O=C(NCC1CCCN(Cc2nc3ccccc3s2)C1)c1ccc2ccccc2c1 (racemic),IC50,Cholinesterase [3],632 nM
same,IC50,Acetylcholinesterase,> 10000 nM
CN(C)CCN(CC1CCCN(C2Cc3ccccc3C2)C1)C(=O)c1ccc2ccccc2c1.Cl (racemic),half-life at 1 µM,[8],> 2 h
same,CC50 at 24 h,in vitro [9],33900 nM
same,"fraction unbound at 4 h, 10 µM",[10],0.07
same,Drug uptake,Brain,248 µg/kg
same,CLH(app),[11],< 8.2 µL/min
same,concentration at 1 h,[12],169 ng/mL
same,"remaining at 2 h, 1 µM",[13],76%
same,half-life at 1 µM,[14],> 2 h
same,Activity,Mus musculus [15],Toxic
same,Activity,Mus musculus [16],0.18 meter/s
same,Activity,Mus musculus [17],Non-Toxic
same,"Papp A→B at 20 min, 100 µM",[18],28 ×10⁻⁶ cm/s
same,CC50 at 48 h,in vitro [19],6630 nM
same,Activity,Mus musculus [20],Non-Toxic
same,"Papp B→A at 20 min, 100 µM",[21],46.1 ×10⁻⁶ cm/s
same,Kp at 1 h,[22],1.47
same,Drug metabolism,[23],Metabolite_Detected
CN(C)CCN(CC1CCCN(C2Cc3ccccc3C2)C1)C(=O)c1ccc2ccccc2c1 (racemic),IC50,Acetylcholinesterase,> 10000 nM
COCCCN(CC1CCCN(C2Cc3ccccc3C2)C1)C(=O)c1ccc2ccccc2c1 (racemic),IC50,Cholinesterase [3],38.2 nM
same,IC50,Acetylcholinesterase,> 10000 nM
"COCCN(CC1CCCN(C2Cc3ccccc3C2)C1)C(=O)c1ccc2ccccc2c1 (single isomer, unassigned; (+))",deltaG,Cholinesterase [24],-11.9 kcal/mol
COc1cc2c(cc1OC)C(=O)C(CC1CCN(Cc3ccccc3)CC1)C2.Cl (configuration not stated) [DONEPEZIL HYDROCHLORIDE],Activity,Mus musculus [25],0.15 meter/s
COc1cc2c(cc1OC)C(=O)C(CC1CCN(Cc3ccccc3)CC1)C2 (configuration not stated) [DONEPEZIL],concentration at 1 h,[12],2 to 300 ng/mL
CCN(CC)CCN1C(=O)CN=C(c2ccccc2F)c2cc(Cl)ccc21 [FLURAZEPAM],Stability,[1],Unstable
COC(=O)c1ccccc1-c1c2ccc(=N)cc-2oc2cc(N)ccc12.Cl [RHODAMINE123],"Papp A→B at 20 min, 100 µM",[18],1.1 ×10⁻⁶ cm/s
same,efflux ratio,[26],7.3
same,"Papp B→A at 20 min, 100 µM",[21],7.7 ×10⁻⁶ cm/s
